Results on 6 compounds are retold here after ChEMBL document CHEMBL3120162, “Sesquiterpenes from Neurolaena lobata and their antiproliferative and anti-inflammatory activities” (J Nat Prod, 2014).

Experiment [1] has as its system HUVEC. In words: Inhibition of LPS-induced IL-8 secretion in HUVEC expressing TERT treated for 15 mins prior to LPS challenge measured after 6 hrs by ELISA. The experiment is classed as functional, Homo sapiens. In short, it runs like this: (§1)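 Immortalized HUVEC (hTERT) were grown in medium 199 with 20% FBS, glutamine and ECGS/heparin. Compounds were added in medium with 5% FBS (final 30 μM) 15 min before a stimulus: TNF-α 30 ng/mL or LPS 100 ng/mL final. Media were collected after 6 h and IL-8 protein was measured by ELISA with TMB substrate. Sextuplicates, BAY positive control, ANOVA.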
On the technique in general: In an ELISA, binding on a coated surface is turned into a signal by an enzyme label.

In experiment [2] the test system is HUVEC. The experiment in a line: Inhibition of TNF-alpha-induced IL-8 secretion in HUVEC expressing TERT treated for 15 mins prior to LPS challenge measured after 6 hrs by ELISA. It counts as functional, Homo sapiens. The method in brief: as §1
In a further experiment the test system is MCF7. In words: Antiproliferative activity against human MCF7 cells assessed as inhibition of cell proliferation after 72 hrs by MTT assay. As to conditions: MCF7, 72 h. The experiment is classed as functional, cell-based. The method in brief: (§2)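 Cells seeded at 5000/well and allowed to attach overnight, then given fresh medium with test agents (from 10 mM DMSO stocks; at most 0.3% DMSO in medium) for 72 h. 5 mg/mL MTT solution was added for 4 h, and formazan was dissolved in DMSO and read at 545 nm. Untreated cells served as negative control and cisplatin as reference. Two plates, ≥5 parallel wells each. IC50 from sigmoidal dose-response fits.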
A general note: Formazan colour is commonly taken as a measure of viable cells.

A further experiment has as its system HeLa. In words: Antiproliferative activity against human HeLa cells assessed as inhibition of cell proliferation after 72 hrs by MTT assay. The experiment is classed as functional, cell-based. In short, it runs like this: as §2
The subject of experiment [3] is HUVEC. The experiment in a line: Inhibition of LPS-induced IL-8 secretion in HUVEC expressing TERT at 30 uM treated for 15 mins prior to LPS challenge measured after 6 hrs by ELISA. The experiment is classed as functional, cell-based. As to conditions: Homo sapiens. In short, it runs like this:
as §1

The next experiment concerns A-431. In words: Antiproliferative activity against human A431 cells assessed as inhibition of cell proliferation after 72 hrs by MTT assay. It counts as functional, cell-based. As to conditions: A-431, 72 h. In short, it runs like this:
as §2

A further experiment relates to A2780. In words: Antiproliferative activity against human A2780 cells assessed as inhibition of cell proliferation after 72 hrs by MTT assay. It counts as functional, cell-based. As to conditions: A2780, 72 h. The method in brief:
as §2

Experiment [4] concerns HUVEC. The experiment in a line: Inhibition of TNF-alpha-induced IL-8 secretion in HUVEC expressing TERT at 30 uM treated for 15 mins prior to LPS challenge measured after 6 hrs by ELISA. As to conditions: Homo sapiens. The experiment is classed as functional, cell-based. The method in brief: as §1

Each structure is given as a SMILES string. Active and inactive are the calls of the source. No cut-off for these calls is given here. Where only a bound is given, the exact number is not on record here.

`Cc1ccc(S(=O)(=O)/C=C/C#N)cc1`: the “inhibition (INH)” value turned out to be 12.7% with HUVEC [1] and 23.7% with HUVEC [2].

Regarding `C=C1C(=O)O[C@@H]2[C@@H]1[C@H](OC(=O)CC(C)C)C[C@@]1(C)[C@H](O)C[C@H](OC(C)=O)C(=C)[C@H]21` (relative stereo), the IC50 is over 10 µM in the experiment on MCF7, over 10 µM in the experiment on HeLa, 5.3 µM in the experiment on A-431 and 7.2 µM with A2780. In addition, in the experiment on HUVEC [3], the inhibition result is “Active”. The inhibition result in the experiment on HUVEC [4] was “inactive”.

Consider `C=C1C(=O)O[C@@H]2/C=C(\C)[C@H](O)C[C@H]3O[C@]3(C)C[C@@H](OC(=O)CC(C)C)[C@@H]12` (relative stereo), for which the half-inhibitory concentration (IC50) in the experiment on MCF7 was 7.2 µM; in the experiment with HeLa, over 10 µM; with A-431 it was 7.2 µM; in the experiment on A2780 it was 4.7 µM. In addition, the inhibition entry with HUVEC [3] is “Active”. The inhibition result in the experiment on HUVEC [4] was “inactive”.

As for `C=C1C(=O)O[C@@H]2[C@@H](O)[C@@H](C)C3=CC(=O)[C@](C)(O3)[C@H](O)[C@@H](OC(=O)CC(C)C)[C@@H]12` (relative stereo), the IC50 with MCF7, in the experiment with HeLa, in the experiment on A-431 and with A2780 was over 10 µM throughout. Also, in the experiment on HUVEC [3], the inhibition entry is “Active”. Moreover, the inhibition entry in the experiment with HUVEC [4] was “inactive”.

For the compound `C=C1C(=O)O[C@@H]2C[C@@]3(C)O[C@H](O[C@H]3CC(=O)C(C)=O)[C@@H](OC(=O)CC(C)C)[C@@H]12` (relative stereo), the IC50 in the experiment on MCF7 is over 10 µM; in the experiment on HeLa, over 10 µM; in the experiment on A-431 it was 6.8 µM; in the experiment on A2780, 5.4 µM. Also, the inhibition entry in the experiment with HUVEC [3] was “Active”. For the same compound, in the experiment with HUVEC [4], the inhibition result is “inactive”.

As to `C=C1C(=O)O[C@@H]2C[C@]3(C)O[C@@H](O[C@@H]3CC(=O)C(C)=O)[C@@H](OC(=O)CC(C)C)[C@@H]12` (relative stereo), the IC50 in the experiment on MCF7 is over 10 µM; in the experiment with HeLa, over 10 µM; in the experiment on A-431, over 10 µM; in the experiment with A2780, 9.8 µM. Also, in the experiment with HUVEC [3], the inhibition result was “Active”. Moreover, the inhibition entry in the experiment with HUVEC [4] is “inactive”.

By IC50 is commonly meant the concentration needed to halve the response being measured.
